PRMT1 inh – PRMT1 methyltransferase inhibitors, primary screen, biochemical, fluorescence polarization; AID 652257, 2013; inhibition, % at 2.79 µM; Protein arginine N-methyltransferase 1 (Homo sapiens), Q99873; 370,000 compounds, 1.3% hits; recombinant PRMT1, activity-based probe fluorescence polarization;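 active = inhibition above about 21% made by adding two undisclosed values, limit read from the data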
Target sequence (Q99873 whole entry, looked up): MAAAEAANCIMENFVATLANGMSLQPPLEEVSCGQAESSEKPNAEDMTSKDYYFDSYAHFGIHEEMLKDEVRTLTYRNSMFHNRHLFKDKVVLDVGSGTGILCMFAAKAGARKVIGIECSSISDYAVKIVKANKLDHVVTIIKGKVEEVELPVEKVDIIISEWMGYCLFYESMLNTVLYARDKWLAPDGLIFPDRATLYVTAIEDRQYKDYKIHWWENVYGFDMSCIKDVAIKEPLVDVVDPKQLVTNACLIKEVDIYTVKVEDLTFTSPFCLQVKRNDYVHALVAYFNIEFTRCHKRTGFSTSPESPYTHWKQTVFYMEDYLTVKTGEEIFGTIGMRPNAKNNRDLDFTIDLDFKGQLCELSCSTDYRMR
SIAE primary – human SIAE inhibitors, primary screen, biochemical, fluorescence polarization, FP-Rh probe, 1536-well HTS; Sialate O-acetylesterase (Homo sapiens), Q9HAT2; SIAE FP-Rh probe binding; inhibition, % at 9.66 µM; 370,000 compounds, 0.69% hits; AID 1053197, 2014;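 active = inhibition above a cutoff: mean of compounds within the control limits plus 3 SD of those, cut at about 17% in these data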;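 also: 0% = plate median of compound wells and 100% = probe without SIAE protein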
ABHD4 inh – ABHD4 inhibitors, primary screen, biochemical, fluorescence polarization, mouse; AID 720543, 2013; (Lyso)-N-acylphosphatidylethanolamine lipase (Mus musculus), Q8VD66; purified mABHD4, FP-Rh probe fluorescence polarization; inhibition, % at 8.92 µM; 370,000 compounds, 0.54% hits;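 active = inhibition exceeding the mean over every tested compound plus 3 SD, cut at about 30% in these data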;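 also: 0% = plate median of compound wells and 100% = S159A mutant with DMSO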
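System: mouse ABHD4 enzyme, wild type / Medium: HEPES pH 7.0, NaCl, Pluronic buffer / Reagent: FP-Rh activity-based fluorescent probe / Control set: S159A mutant high control, sample median low control / Detection: fluorescence polarization with parallel and perpendicular emission, 525/598 nm / Schedule: 45 min + 60 min at 25 °C / Compound dosing: 8.92 µM, single dose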
TCR-CD3 inh – inhibitors of human TCR-CD3 interaction, primary screen, biochemical, fluorescence, TAMRA-labeled TCR probe; T-cell receptor (TCR); inhibition, % at 9.4 µM; 360,000 compounds, 0.37% hits; AID 651800, 2012;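 also: recombinant mutant TCR 2C K166C tagged with TAMRA read by polarization; 0% = receptor in buffer alone and 100% = receptor with positive control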
rCAG RNA binder – binders of r(CAG) RNA repeats, primary screen, biochemical, fluorescence. inhibition, % at 3 µM. 370,000 compounds, 1.3% hits. AID 651821, 2012. r(CAG) RNA repeat, TO-PRO-1 dye displacement fluorescence;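 active = inhibition above the plate cutoff, the mean of all test compounds on that plate plus 3 SD, cut at about 35% in these data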;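 also: 0% = DMSO alone and 100% = 100 µM mitoxantrone as full dye displacement; higher means more dye released from RNA so lower well fluorescence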
BSA probe FL – compounds interfering with TAMRA-BSA probe, counter-screen for TCR-CD3 interaction inhibitor project, biochemical, fluorescence, TAMRA-labeled BSA. inhibition, % at 9.4 µM. shares compounds with TCR-CD3 inh. TAMRA-labeled BSA probe fluorescence counterscreen. 1,200 compounds, 10% hits; in the data active = inhibition above about 23%;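 also: 0% = buffer low control and 100% = reference high control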
TCR-CD3 inh conf – TCR-CD3 interaction inhibitors, retest, confirmation, biochemical, fluorescence, TAMRA-labeled TCR probe | inhibition, % at 9.4 µM | TAMRA-labeled TCR probe fluorescence binding assay | shares compounds with TCR-CD3 inh | 1,200 compounds, 48% hits
rCAG bind conf – small molecules binding CAG repeat RNA – biochemical, fluorescence, confirmation | inhibition, % at 3 µM | shares compounds with rCAG RNA binder | 4,300 compounds, 70% hits | r(CAG) RNA repeat, TO-PRO-1 dye displacement fluorescence;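 active = inhibition above a per-plate cutoff, the mean inhibition of sample wells plus 3 SD, cut at about 35% in these data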;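 also: loss of TO-PRO-1 fluorescence as compound displaces dye from 1x1 AA loop RNA; 0% = DMSO only wells and 100% = 100 µM mitoxantrone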
dCAG dye counter – displacement of TO-PRO-1 from CAG DNA duplex, counter-screen for rCAG RNA repeat binder project, biochemical, fluorescence, TO-PRO-1 dye, d(CAG) DNA oligo; shares compounds with rCAG RNA binder; d(CAG) DNA oligo TO-PRO-1 dye displacement; inhibition, % at 3 µM; 4,300 compounds, 94% hits; AID 652068, 2013;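 active = inhibition above its plate's cutoff, the mean test-well inhibition plus 3 SD, cut at about 4.8% in these data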;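 also: 0% = DNA dye mix with DMSO and 100% = 100 µM mitoxantrone; hits displace the dye from DNA and so lower well fluorescence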
PRMT1 inh conf – PRMT1 methyltransferase inhibitors, confirmation, biochemical, fluorescence polarization, triplicate | shares compounds with PRMT1 inh | recombinant His-PRMT1, activity-based probe fluorescence polarization | inhibition, % at 2.79 µM | 3,300 compounds, 42% hits;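 active = mean inhibition across replicates above the hit cutoff derived for the earlier primary screen, cut at about 22% in these data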
mABHD4 conf – ABHD4 inhibitors, retest, confirmation, biochemical, fluorescence polarization, mouse | inhibition, % at 8.92 µM | AID 720658, 2013 | 1,800 compounds, 55% hits | shares compounds with ABHD4 inh | purified mABHD4, FP-Rh probe fluorescence polarization;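 active = mean inhibition across replicates above the hit cutoff set in the primary screen, cut at about 30% in these data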;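 also: 0% = wild-type ABHD4 with DMSO and 100% = catalytically dead S159A mutant with DMSO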
* = called active by the depositor; · = no result given; ! = not active in a repeat. An excerpt weighted towards active compounds, which were near 3.3% of everything screened. Rule as the data show it, unless noted: active = inhibition above about 19%; inactive = the rest.

SMILES	PRMT1 inh	SIAE primary	ABHD4 inh	TCR-CD3 inh	rCAG RNA binder	BSA probe FL	TCR-CD3 inh conf	mABHD4 conf	others
COC(=O)[C@@]12CCCCC3=C1N(CCC3)C(=O)[C@H]2CC(=O)N1CCN(C(=O)c2ccco2)CC1	6.5	-6.9	0.5	·	0.5	·	·	·
C=CCn1c(COc2ccc(C)cc2)nnc1SCC(=O)Nc1cc(Cl)cc(Cl)c1	-7.1	-1.8	-4.9	·	5.3	·	·	·
Cc1nn(CC(=O)N2CCN(C(=O)c3ccco3)CC2)c(C)c1[N+](=O)[O-]	-1.6	-4.0	-3.5	4.2	2.9	·	·	·
O=C(CN1CCOCC1)NNC(=S)Nc1ccc(Cl)cc1	-2.5	8.7	9.7	4.5	0.9	·	·	·
CCC/C=C1/CCCOC(C(=O)NCc2ccccn2)(C(F)(F)F)C1 (stereo unspecified)	1.2	3.1	8.2	5.0	-1.3	·	·	·
Cc1cc(N2CCN(CCO)CC2)n2nc(C)nc2n1	-4.4	1.1	-0.1	·	2.1	·	·	·
O=c1cc2oc3cc(O)c(O)cc3c(-c3ccccc3[N+](=O)[O-])c-2cc1O	17.1	14.2	53.0*	101.5*	30.3	-12.8	83.5*	55.3*
NC1=NC(=O)/C(=C\c2ccco2)S1	63.3*	12.6	31.0*	23.2*	36.9*	-5.3	16.6	12.2	rCAG bind conf=15.4;dCAG dye counter=5.7*
C/C(=N/NC(=O)c1cc(O)c(O)c(O)c1)c1ccc([N+](=O)[O-])cc1	15.6	13.0	31.8*	54.8*	14.0	-11.4	35.7*	25.7
CC(=O)OCCNc1cc(N2CCN(C)CC2)c2noc3c2c1C(=O)c1ccccc1-3	3.1	16.1	32.5*	23.8*	7.4	11.3	11.0	0.7
COc1cc(OC)cc(C(=O)NNC(=O)c2ccc(S(=O)(=O)N(C)c3ccccc3OC)cc2)c1	1.2	-0.8	0.3	-5.0	1.2	·	·	·
O=C(c1ccncc1)N1CC[C@H]2[C@H](CCCN2Cc2cc(F)cc(F)c2)C1	1.2	-1.1	-0.8	·	0.6	·	·	·
O=C(CCN1C(=O)/C(=C\c2ccccc2)SC1=S)NNC(=O)c1cccnc1	-4.0	-1.6	-10.2	2.1	1.0	·	·	·
COc1ccc(C2C(C(=O)Nc3ccc(Cl)cc3)CCC(=O)N2c2ccc(OC)cc2)cc1 (stereo unspecified)	-5.5	-2.1	-2.8	·	0.4	·	·	·
O=C1/C(=C2\C(=O)N(Cc3ccc(F)cc3)c3ccccc32)SC(=S)N1CCS(=O)(=O)O	9.3	14.3	75.8*	-8.5	75.0*	·	·	100.4*	rCAG bind conf=83.0*;dCAG dye counter=46.9*
Oc1cccc(CN2CCOCC2)c1O	32.6*	3.5	41.9*	26.9*	40.9*	0.1	10.4	6.2	rCAG bind conf=3.4;dCAG dye counter=0.4;PRMT1 inh conf=9.5
